What all share (assay type): cell-based
One experiment deals with T1, Kir3.1/3.2 (GIRK) (Homo sapiens, UniProt P48051+P48549).
T1 sequence (P48549 1-501): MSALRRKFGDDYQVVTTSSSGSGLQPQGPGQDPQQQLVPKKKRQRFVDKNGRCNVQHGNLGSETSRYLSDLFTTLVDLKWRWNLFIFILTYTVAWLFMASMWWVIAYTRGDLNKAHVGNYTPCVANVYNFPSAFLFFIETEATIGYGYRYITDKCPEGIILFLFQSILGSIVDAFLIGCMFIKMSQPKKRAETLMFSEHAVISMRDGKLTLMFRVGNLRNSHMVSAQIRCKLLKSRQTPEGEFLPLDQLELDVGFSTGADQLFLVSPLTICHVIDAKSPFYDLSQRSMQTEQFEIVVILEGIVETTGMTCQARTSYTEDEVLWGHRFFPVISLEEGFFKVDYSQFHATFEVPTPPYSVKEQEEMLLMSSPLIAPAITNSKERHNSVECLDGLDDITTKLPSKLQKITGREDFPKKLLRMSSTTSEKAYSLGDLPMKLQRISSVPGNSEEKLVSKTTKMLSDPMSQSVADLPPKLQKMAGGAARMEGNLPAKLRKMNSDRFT
T1 sequence (P48051 1-423): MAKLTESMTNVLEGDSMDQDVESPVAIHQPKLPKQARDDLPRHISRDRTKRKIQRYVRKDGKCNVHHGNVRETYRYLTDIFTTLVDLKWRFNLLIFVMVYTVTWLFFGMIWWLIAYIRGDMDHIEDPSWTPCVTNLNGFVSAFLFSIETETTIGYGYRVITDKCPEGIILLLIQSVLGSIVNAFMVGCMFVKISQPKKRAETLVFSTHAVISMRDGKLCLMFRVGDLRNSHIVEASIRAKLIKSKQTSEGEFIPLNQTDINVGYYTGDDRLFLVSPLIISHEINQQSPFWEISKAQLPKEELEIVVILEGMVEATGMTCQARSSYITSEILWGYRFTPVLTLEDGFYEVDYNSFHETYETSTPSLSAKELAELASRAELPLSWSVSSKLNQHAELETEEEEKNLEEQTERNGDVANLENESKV
Briefly: Whole-cell patch clamp, Kir3.1/3.2 in transfected HEK-293 cells. Put shortly:
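HEK-293 cells were transiently co-transfected with channel plus an EGFP marker (Lipofectamine). Pipette: 135 mM KCl, 2 mM MgCl2, 1 mM EGTA, 10 mM HEPES, 2 mM Na2ATP, pH 7.3. Bath: 135 mM NaCl, 5 mM KCl, pH 7.4; some runs used 50 mM KCl. Held at −75 mV and ramped −120 to 120 mV every 5 s, at 20–23°C. Test compound was bath-applied for 2–10 min, then 2 mM BaCl2. CRC n = 4–7. τ taken from the time course.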
On the technique in general: Patch clamp records ionic current or voltage across a cell membrane.

The target in experiment [1] is T2, Kir2.3 (Homo sapiens, UniProt P48050).
T2 sequence (P48050 1-445): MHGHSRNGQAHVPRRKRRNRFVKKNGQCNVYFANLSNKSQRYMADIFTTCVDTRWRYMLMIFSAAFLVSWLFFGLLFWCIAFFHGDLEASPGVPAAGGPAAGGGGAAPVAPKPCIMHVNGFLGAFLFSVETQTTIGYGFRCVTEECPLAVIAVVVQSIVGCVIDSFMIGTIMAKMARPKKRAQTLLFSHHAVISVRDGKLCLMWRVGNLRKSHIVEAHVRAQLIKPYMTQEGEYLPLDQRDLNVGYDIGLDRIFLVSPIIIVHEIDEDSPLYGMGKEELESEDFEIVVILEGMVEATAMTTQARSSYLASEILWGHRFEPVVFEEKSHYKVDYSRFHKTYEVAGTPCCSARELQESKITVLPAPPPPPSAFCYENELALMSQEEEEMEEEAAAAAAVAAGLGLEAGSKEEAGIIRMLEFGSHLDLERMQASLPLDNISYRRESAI
The experiment in a line: Two-electrode voltage clamp in Xenopus oocytes, Kir2.3. The gist of the method:
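Stage V–VI Xenopus oocytes were defolliculated with 1 mg/mL collagenase and injected with 0.5–10 ng cRNA. They were kept at 16°C in modified L-15 for 24–72 h. Two-electrode voltage clamp at 20–23°C: held at −75 mV and stepped to −120 mV for 200 ms every 5 s, with current at −120 mV tracked over time. Test compound (50 μM) was perfused, then 2 mM Ba2+. Time constant of inhibition derived.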
(Two-electrode voltage clamp is typically applied to oocytes expressing channels or transporters.)

The target in the next experiment is T3, Kir3.1/3.4 (Homo sapiens, UniProt P48544+P48549).
T3 sequence (P48549 1-501): T1 sequence (P48549 1-501)
T3 sequence (P48544 1-419): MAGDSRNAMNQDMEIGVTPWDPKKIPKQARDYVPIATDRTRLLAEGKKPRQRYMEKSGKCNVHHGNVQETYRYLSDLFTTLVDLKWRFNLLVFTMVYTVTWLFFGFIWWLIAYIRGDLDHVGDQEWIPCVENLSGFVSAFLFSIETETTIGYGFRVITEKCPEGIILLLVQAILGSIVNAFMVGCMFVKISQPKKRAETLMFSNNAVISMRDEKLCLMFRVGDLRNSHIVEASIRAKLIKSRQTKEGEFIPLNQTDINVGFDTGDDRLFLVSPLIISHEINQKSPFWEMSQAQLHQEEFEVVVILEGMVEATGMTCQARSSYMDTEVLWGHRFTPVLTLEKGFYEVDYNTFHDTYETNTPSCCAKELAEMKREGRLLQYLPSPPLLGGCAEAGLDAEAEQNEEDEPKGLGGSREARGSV
The experiment in a line: Two-electrode voltage clamp in Xenopus oocytes, Kir3.1/3.4. The following applies: TEVC oocytes, 25 μM, mean ± SEM, n = 6. Put shortly:
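Xenopus oocytes were injected with Kir3.1/3.2 or Kir3.1/3.4 cRNA and voltage-clamped with two electrodes at 20–23°C, with current at −80 mV followed over time. The bath was switched from K+-free to 90 mM K+ to activate the channel. Test compound in 90K was applied continuously at graded concentrations, then 2 mM Ba2+ was added. A final 0K switch measured leak. Time constant derived (n = 6 at 25 μM). Percent inhibition n = 4–6.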

The target of experiment [2] is T2, Kir2.3. Briefly: Whole-cell patch clamp, T-REx-HEK-293-Kir2.3 cells. Put shortly:
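Monoclonal T-REx-HEK-293-Kir2.3 cells were patched after overnight induction with tetracycline (1 μg/mL). Pipette: 135 mM KCl, 1 mM MgCl2 (reduced against rundown), 1 mM EGTA, 10 mM HEPES, 2 mM Na2ATP, pH 7.3. Bath: 135 mM NaCl, 5 mM KCl, pH 7.4. Held at −75 mV and ramped −120 to 120 mV every 5 s, at 20–23°C. Test compound was bath-applied, then 2 mM BaCl2. CRC n = 4–6. τ taken from the time course.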

With `Cc1ccc(OCC(O)Cn2c(=N)n(Cc3ccccc3)c3ccccc32)cc1` (centres unmarked) [Compound 1, 1-(3-benzyl-2-imino-2,3-dihydro-1H-benzo[d]imidazol-1-yl)-3-(p-tolyloxy)propan-2-ol], the IC50 against Kir3.1/3.2 (GIRK) is 1.3 µM; against Kir2.3 [2] (IC50 Kir2.3, whole-cell patch clamp, T-REx-HEK-293-Kir2.3) it was approximately 1 µM. At Kir3.1/3.2 (GIRK) (whole-cell patch clamp, HEK-293, 30 μM bath application), the “inhibition of GIRK” value was “near complete inhibition”. Moreover, the “time constant of inhibition of Kir3.1/3.2” value at Kir3.1/3.2 (GIRK) (whole-cell patch clamp, HEK-293, 30 μM, mean ± SEM, n = 5) stood at 16 ± 1 s. For the same compound, the “time constant (τ) of Kir2.3 inhibition” value on Kir2.3 [1] (TEVC oocytes, 50 μM, n = 7) was 154 ± 32 s. For the same compound, the inhibition at 50 µM at Kir2.3 [1] (read-out: inhibition of Kir2.3) was 80.9 ± 5%. The “time constant (τ) for inhibition of Kir3.1/3.4 currents” value at Kir3.1/3.4 was 27 ± 5 s. Also, at Kir2.3 [2] (whole-cell patch clamp, 30 μM, mean ± SEM, n = 4), the “time constant for inhibition of Kir2.3” value was determined as 23 ± 2 s.

As a reminder, the IC50 is the midpoint of a concentration-inhibition curve. What is called inhibition is the relative decrease from the control value, in per cent.

The values above are taken from PMC3254186 (Frontiers in Pharmacology, 2011).
